From ChEMBL document CHEMBL1145632, “Sulfamoyl benzamides as novel CB2 cannabinoid receptor ligands” (Bioorg Med Chem Lett, 2008)
Calls of active or inactive are those of the source.

Tests used:
Homo sapiens [1] = species on record: Homo sapiens; assay: Selectivity ratio of Ki for human cloned CB1 receptor to Ki for human cloned CB2 receptor
Procedure, shortened: (§1)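 Competition binding of 0.2–0.6 nM [3H]CP55940 to membranes from cells expressing cloned human CB1 or CB2 receptors. Buffer: 50 mM Tris-HCl pH 7.0, 5.0 mM MgCl2, 1.0 mM EGTA, 1.0 mg/mL fatty-acid-free BSA. Incubation was 120 min at 30 °C for CB1 and 60 min at room temperature for CB2. Samples were filtered and counted by scintillation. Nonspecific binding was set with 10 µM WIN55212-2. Ratio is Ki CB1/Ki CB2.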

Cannabinoid receptor 1 [2] = target: T1, Cannabinoid receptor 1 (Homo sapiens, UniProt P21554); assay: Displacement of [3H]CP-55940 from human cloned CB1 receptor; procedure, shortened: as §1
Cannabinoid receptor 2 [3] = target: T2, Cannabinoid receptor 2 (Homo sapiens, UniProt P34972); assay: Displacement of [3H]CP-55940 from human cloned CB2 receptor; procedure, shortened: as §1
Cannabinoid receptor 1 [4] = target: T1, Cannabinoid receptor 1; assay: Agonist activity at human cloned CB1 receptor by [35S]GTPgammaS binding assay; type: functional
Cannabinoid receptor 2 [5] = target: T2, Cannabinoid receptor 2; assay: Agonist activity at human cloned CB2 receptor by [35S]GTP-gamma-S binding assay; type: functional
Procedure, shortened: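 Stimulation of [35S]GTPγS binding used 25 µg membrane protein from cells expressing cloned human CB2. Mix: 100–150 pM [35S]GTPγS, 150 mM NaCl, 45 mM MgCl2, 3 µM GDP, 0.4 mM DTT, 1.0 mM EGTA, 1 mg/mL fatty-acid-free BSA in 50 mM Tris-HCl pH 7.0. Incubation was 6 h at room temperature, read by scintillation. Stimulation over basal (no agonist) is expressed as % of 10 µM WIN55212-2.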

Homo sapiens [6] = species on record: Homo sapiens; assay: Selectivity ratio of EC50 for human cloned CB1 receptor to EC50 for human cloned CB2 receptor
Rattus norvegicus [7] = assay: Toxicity in rat assessed as induction of catalepsy at 10 mg/kg, ip; type: organism-based; set-up: dose 10 mg/kg, route intraperitoneal; settings: in vivo
Rattus norvegicus [8] = assay: Antiallodynic effect in rat hind paw incision-induced nociception model at 10 mg/kg, ip; type: functional, organism-based; set-up: dose 10 mg/kg
Procedure, shortened: (§2)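 Rats with L5 spinal nerve ligation or hindpaw incision were dosed as stated. Read-out was paw-withdrawal threshold of the left hindpaw, reported as group mean ± SEM. Groups were compared by one-way ANOVA with protected t-test against the vehicle-treated surgery group.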

Rattus norvegicus [9] = assay: Antiallodynic effect in rat hind paw incision-induced nociception model at 30 mg/kg, ip; type: functional, organism-based; set-up: dose 30 mg/kg
Rattus norvegicus [10] = assay: Toxicity in rat assessed as behavioral side effects upto 10 mg/kg, ip; type: organism-based; set-up: dose 10 mg/kg, route intraperitoneal; settings: in vivo
Rattus norvegicus [11] = assay: Reversal of nerve injury-induced tactile allodynia in rat L5 spinal nerve ligation-induced nociception model at 3 mg/kg, ip; type: functional, organism-based; set-up: dose 3 mg/kg; procedure, shortened: as §2
Rattus norvegicus [12] = assay: Antiallodynic effect in rat hind paw incision-induced nociception model at 100 mg/kg, ip; type: functional, organism-based; set-up: dose 100 mg/kg
Rattus norvegicus [13] = assay: Toxicity in rat assessed as induction of catalepsy at 6 mg/kg, ip; type: organism-based; set-up: dose 6 mg/kg, route intraperitoneal; settings: in vivo
Rattus norvegicus [14] = assay: Antiallodynic effect in rat hind paw incision-induced nociception model at 3 mg/kg, sc; type: functional, organism-based; set-up: dose 3 mg/kg; procedure, shortened: as §2
Rattus norvegicus [15] = assay: Reversal of nerve injury-induced tactile allodynia in rat L5 spinal nerve ligation-induced nociception model at 60 mg/kg, ip; type: functional, organism-based; set-up: dose 60 mg/kg; procedure, shortened: as §2
Cannabinoid receptor 1 [16] = target: T1, Cannabinoid receptor 1; assay: Displacement of [3H]CP-55940 from human cloned CB1 receptor at 10 uM

T2 sequence (P34972 whole entry): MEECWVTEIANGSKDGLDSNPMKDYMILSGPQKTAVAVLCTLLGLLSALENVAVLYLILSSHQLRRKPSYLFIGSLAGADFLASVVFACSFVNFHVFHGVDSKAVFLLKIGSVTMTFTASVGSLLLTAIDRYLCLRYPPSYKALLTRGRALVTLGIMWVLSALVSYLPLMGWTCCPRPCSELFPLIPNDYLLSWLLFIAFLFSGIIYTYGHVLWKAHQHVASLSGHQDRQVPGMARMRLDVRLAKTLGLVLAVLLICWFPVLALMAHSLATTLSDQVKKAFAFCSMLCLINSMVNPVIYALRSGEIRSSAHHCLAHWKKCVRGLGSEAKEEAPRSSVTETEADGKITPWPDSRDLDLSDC
T1 sequence (P21554 whole entry): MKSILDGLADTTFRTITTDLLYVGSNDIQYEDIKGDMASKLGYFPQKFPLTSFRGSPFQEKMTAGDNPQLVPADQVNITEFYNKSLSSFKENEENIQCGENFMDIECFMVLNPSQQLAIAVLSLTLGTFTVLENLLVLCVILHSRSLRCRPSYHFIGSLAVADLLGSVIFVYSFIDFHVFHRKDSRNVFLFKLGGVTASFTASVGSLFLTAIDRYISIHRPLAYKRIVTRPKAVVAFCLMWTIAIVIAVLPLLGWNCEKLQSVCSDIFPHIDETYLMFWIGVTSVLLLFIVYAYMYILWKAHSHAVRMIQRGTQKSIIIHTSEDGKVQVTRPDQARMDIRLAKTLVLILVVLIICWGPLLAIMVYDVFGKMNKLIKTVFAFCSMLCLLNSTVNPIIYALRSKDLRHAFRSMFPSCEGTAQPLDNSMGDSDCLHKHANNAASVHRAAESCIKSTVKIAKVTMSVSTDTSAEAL

| SMILES | Ratio Ki (Homo sapiens [1]) | Ki (Cannabinoid receptor 1 [2]) [nM] | Ki (Cannabinoid receptor 2 [3]) [nM] | EC50 (Cannabinoid receptor 1 [4]) [nM] | EC50 (Cannabinoid receptor 2 [5]) [nM] | Ratio EC50 (Homo sapiens [6]) | further results |
| --- | --- | --- | --- | --- | --- | --- | --- |
| CC(C)(C)CNC(=O)c1ccc(Br)c(S(=O)(=O)N2CCCCC2)c1 | 13 | 1300 | 100 |  |  |  |  |
| CC1(C)[C@H]2CC[C@](C)(C2)[C@@H]1NC(=O)c1ccc(Br)c(S(=O)(=O)N2CCOCC2)c1 | 25 | 89 | 3.5 | 560 | 8.8 | 64 |  |
| Cc1ccc(C(=O)NC(C)C(C)(C)C)cc1S(=O)(=O)N1CCOCC1 (stereo not drawn) | 9 | 1300 | 180 | 2400 | 125 | 19 |  |
| Cc1ccc(C(=O)N[C@@H]2C(C)(C)[C@H]3CC[C@]2(C)C3)cc1S(=O)(=O)N1CCOCC1 | 31 | 130 | 3.9 | 550 | 4.6 | 120 | Activity (Rattus norvegicus [7]): Non-toxic; Activity (Rattus norvegicus [8]): Active; Activity (Rattus norvegicus [9]): inactive; Activity (Rattus norvegicus [10]): Non-toxic; Activity (Rattus norvegicus [11]): Active; Activity (Rattus norvegicus [12]): inactive; Activity (Rattus norvegicus [13]): Non-toxic |
| CC(C)(C)CNC(=O)c1ccc(Br)c(S(=O)(=O)N2CCOCC2)c1 | 3 | 1300 | 450 |  |  |  |  |
| Cc1ccc(C(=O)N[C@H]2CC3CC[C@@]2(C)C3(C)C)cc1S(=O)(=O)N1CCOCC1 | 7 | 50 | 8.1 | 210 | 14 | 15 |  |
| COc1cccc(CNC(=O)c2ccc(Br)c(S(=O)(=O)N3CCCCC3)c2)c1 | 7 | 1400 | 200 |  |  |  |  |
| CC1(C)[C@H]2CC[C@](C)(C2)[C@@H]1NC(=O)c1ccc(Br)c(S(=O)(=O)N2CCCCC2)c1 | 7 | 93 | 13 | 280 | 6.6 | 42 |  |
| CN(Cc1ccccc1)S(=O)(=O)c1cc(C(=O)NCC(C)(C)C)ccc1Br | > 2 | > 1000 | 430 |  |  |  |  |
| Cc1ccc(C(=O)NC2C(C)CCCC2C)cc1S(=O)(=O)N1CCOCC1 (stereo not drawn) | 5 | 470 | 92 | 540 | 44 | 12 |  |
| CN1CC[C@]23c4c5ccc(O)c4O[C@H]2[C@@H](O)C=C[C@H]3[C@H]1C5 |  |  |  |  |  |  | Activity (Rattus norvegicus [14]): Active |
| Cc1ccc(C(=O)NC23CC4CC(CC(C4)C2)C3)cc1S(=O)(=O)N1CCOCC1 | 14 | 260 | 19 | 570 | 48 | 12 |  |
| Cc1ccc(C(=O)NC2C3CC4CC(C3)CC2C4)cc1S(=O)(=O)N1CCOCC1 (stereo not drawn) | 15 | 33 | 5.6 | 270 | 12 | 23 |  |
| NCC1(CC(=O)O)CCCCC1 |  |  |  |  |  |  | Activity (Rattus norvegicus [15]): Active |
| CC(C)(C)CNC(=O)c1ccc(Br)c(S(=O)(=O)N2CCCC2)c1 | 5 | 2000 | 400 |  |  |  |  |
| CC1(C)[C@H]2CC[C@](C)(C2)[C@@H]1NC(=O)c1ccc(Br)c(S(=O)(=O)N2CCCC2)c1 | 12 | 110 | 9.4 | 220 | 4.3 | 51 |  |
| O=C(NCc1ccccc1)c1ccc(Br)c(S(=O)(=O)N2CCCCC2)c1 | 3 | 1100 | 360 |  |  |  |  |
| CC(C)CNC(=O)c1ccc(Br)c(S(=O)(=O)N(C)Cc2ccccc2)c1 | > 3 | > 1000 | 340 |  |  |  |  |
| O=C(NCc1cccnc1)c1ccc(Br)c(S(=O)(=O)N2CCCCC2)c1 | 5 | 1800 | 320 |  |  |  |  |
| CC(C)CNC(=O)c1ccc(Br)c(S(=O)(=O)N2CCCCC2)c1 | > 2 | > 1000 | 410 |  |  |  |  |
| Cc1ccc(C(=O)NC(C(C)(C)C)C(C)(C)C)cc1S(=O)(=O)N1CCOCC1 | 9 | 310 | 34 | 920 | 21 | 44 |  |
| Cc1ccc(C(=O)N[C@H]2C(C)(C)[C@H]3CC[C@]2(C)C3)cc1S(=O)(=O)N1CCOCC1 | 11 | 540 | 48 | 880 | 25 | 35 |  |
| CN(Cc1ccccc1)S(=O)(=O)c1cc(C(=O)N[C@@H]2C(C)(C)[C@H]3CC[C@]2(C)C3)ccc1Br | > 100 | > 1000 | 11 |  |  |  | inhibition (Cannabinoid receptor 1 [16]): 33% |
| Cc1ccc(C(=O)NC(C)C23CC4CC(CC(C4)C2)C3)cc1S(=O)(=O)N1CCOCC1 (stereo not drawn) | 5 | 77 | 6.3 | 290 | 9.3 | 31 |  |
| Cc1ccc(C(=O)NCC(C)(C)C)cc1S(=O)(=O)N1CCOCC1 | > 3 | > 1000 | 390 | > 1000 | 1800 |  |  |
| Cc1ccc(C(=O)NCC23CC4CC(CC(C4)C2)C3)cc1S(=O)(=O)N1CCOCC1 | 9 | 91 | 10 | 210 | 25 | 8 |  |
